Assay outcomes: PubChem BioAssay, Broad Institute
Statin myotox sup: protects C2C12 myotubes from simvastatin toxicity; rescue of ATP level, % at 7.49 µM; 0.78% of 330,000 active; ATP luminescence, 48 h; scaled: DMSO 0, geranylgeraniol control 100;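 active means mean ATP rescue above about 67%, or every replicate alone reaching that limit, limit read from the data, passing the limit was not always enough; inconclusive means no clear call, values can overlap the other calls; inactive means mean under the limit and some replicate under it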;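 further: myotubes were challenged with 10 µM simvastatin during compound exposure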
DENV2 CPE: protects cells from dengue virus 2 cytopathic effect; CPE inhibition, % at 9.99 µM; 1.7% of 350,000 active; DENV2-infected cells, cytopathic effect rescue, plate reader; in the data active means CPE inhibition above about 20%, passing the limit was not always enough; inconclusive means no clear call, values can overlap the other calls; tested in BHK-21 cells;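 further: 0% = median of neutral control wells and 100% = median of positive control wells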
Cneo AK release: causes C. neoformans cell lysis; 0.2% of 360,000 active; AID 651654; adenylate kinase release luminescence, 4 h; normalised: neutral wells 0, clomiphene wells 100; lysis activity, % at 15 µM;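 active means mean lysis activity across replicates of at least 80%, whatever share of replicates individually reach that level; inactive means mean lysis activity below 80%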
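Assay system: Cryptococcus neoformans yeast cells / Dosing: single-point compound dose / Timing: 4 h at 37 °C static, read 1 h later / Measured by: luminescence of released adenylate kinase using an AK detection reagent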
PDI turbidity: blocks human protein disulfide isomerase activity. P07237. PDI insulin aggregation turbidity, A650, 90 min. 0.052% of 350,000 active. inhibition, % at 10 µM;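 active means mean inhibition across replicates of 30% or more, whatever share of single replicates reach that level; inconclusive means mean inhibition below 30% while every single replicate reaches 30%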
Target sequence (P07237 whole entry, looked up): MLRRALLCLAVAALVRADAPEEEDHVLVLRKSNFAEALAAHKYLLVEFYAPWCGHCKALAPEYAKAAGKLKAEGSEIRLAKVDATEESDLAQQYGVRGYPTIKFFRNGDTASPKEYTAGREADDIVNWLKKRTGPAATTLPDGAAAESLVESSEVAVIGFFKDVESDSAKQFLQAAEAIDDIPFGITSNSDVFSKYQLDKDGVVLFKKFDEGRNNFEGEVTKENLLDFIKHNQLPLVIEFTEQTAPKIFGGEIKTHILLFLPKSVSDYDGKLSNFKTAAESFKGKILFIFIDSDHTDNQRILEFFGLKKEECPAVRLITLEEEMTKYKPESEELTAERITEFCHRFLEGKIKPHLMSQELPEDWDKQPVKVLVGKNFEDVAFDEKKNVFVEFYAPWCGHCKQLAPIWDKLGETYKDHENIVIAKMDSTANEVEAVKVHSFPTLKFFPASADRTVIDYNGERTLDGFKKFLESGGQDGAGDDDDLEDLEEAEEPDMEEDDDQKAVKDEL
CFTR F508del cor: correctors of CFTR F508del function in bronchial epithelial cells. AID 720511. CFBE cells, YFP halide quenching; stimulated with forskolin plus potentiator P3; % fluorescence drop versus neutral controls. activity (quench increase), % at 7.58 µM. 0.36% of 350,000 active;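 active means mean added fluorescence quench of at least 8% versus neutral control, with both replicates also reaching 8%; inconclusive means only one of the mean or replicate conditions met; inactive means mean below 8% and not both replicates reaching 8%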;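 further: cells transiently co-express mutant CFTR-F508del with the halide-sensitive YFP; corrector assay measuring rescue of mutant channel to the surface after 24 h compound exposure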
ERp5 block: blocks human ERp5 reductase activity on insulin; inhibition, % at 9.99 µM; AID 651711; ERp5 insulin aggregation, absorbance 650 nm, 90 min; 0.05% of 350,000 active; Q15084;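 active means mean replicate inhibition above about 25%, with every replicate also reaching it, limit read from the data, passing the limit was not always enough; inconclusive means only one of those two criteria met; inactive means neither criterion met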
Active calls of the source: *; ? = inconclusive; / = no result given. The list is not random: actives were taken first. Their share in the collection is about 2.3%.

SMILES | Statin myotox sup | DENV2 CPE | Cneo AK release | PDI turbidity | CFTR F508del cor | ERp5 block
Cc1ccc(NC(=O)C(=O)NCC2CCCN2S(=O)(=O)c2cccs2)cc1 (stereo not given) | -1.6 | 37.8* | 0.1 | 0.7 | -1.4 | 0.0
O=C(C[C@@H]1C[C@H]2c3cc(NS(=O)(=O)c4ccc(F)cc4)ccc3O[C@H]2[C@H](CO)O1)NCc1cccc(F)c1 | 8.7 | -1.9 | -0.9 | / | -0.1 | -16.7
C[C@@H]1CN([C@@H](C)CO)C(=O)c2cc(NC(=O)CCC(F)(F)F)ccc2O[C@@H]1CN(C)C(=O)Nc1ccccc1 | 2.9 | 25.8* | -3.3 | / | -3.1 | -6.1
COc1cccc(NC(=O)N2CC(=O)N3[C@H](C2)[C@@H](c2ccc(C#CC4CCCC4)cc2)[C@@H]3CO)c1 | / | 37.5* | / | / | 5.1 | -5.6
CCS(=O)(=O)N1CCCCN2[C@H](C1)[C@H](c1ccc(-c3ccc(C#N)cc3)cc1)[C@@H]2CO | -8.8 | 1.9 | 0.8 | / | 3.5 | 4.9
Cc1noc(C)c1NC(=O)N(C)C[C@H]1Oc2ccc(NC(=O)CCC(F)(F)F)cc2CC(=O)N([C@@H](C)CO)C[C@H]1C | -21.6 | 9.7 | 15.2 | / | 1.3 | 7.9
COc1ccc(S(=O)(=O)Nc2ccc3c(c2)CC(=O)N([C@H](C)CO)C[C@@H](C)[C@H](CN(C)Cc2ccc(C(F)(F)F)cc2)O3)cc1 | 78.9* | 18.3 | 6.4 | / | 1.0 | 8.6
O=C(C[C@@H]1CC[C@H](NC(=O)C2CC2)[C@H](CO)O1)Nc1ccccc1 | -13.7 | 4.7 | -1.7 | / | 0.0 | -0.4
CO[C@H]1CN(C)C(=O)c2cc(NC(C)=O)ccc2OC[C@H](C)N(C(=O)CC2CC2)C[C@@H]1C | -1.5 | 35.9* | -1.6 | / | -1.2 | -1.1
Cc1cccc(OCC(O)CNC(=O)c2ccccc2C(=O)O)c1 (stereo not given) | 0.0 | / | -1.3 | -2.6 | / | /
CN(Cc1ccccc1)c1ccc(C(CC(N)=O)NC(=O)Cc2ccc(Br)cc2)cc1[N+](=O)[O-] (stereo not given) | -24.5 | 135.9* | -2.4 | 0.6 | -3.0 | 7.8
N#C[C@H]1[C@H](c2ccc(C#Cc3ccccc3F)cc2)[C@H](CO)N1C(=O)C1CC1 | -9.5 | 30.2* | -9.9 | / | -3.4 | -0.7
COc1ccc(CN2C(=O)CCC2(C)C(=O)NCc2cccnc2)c(OC)c1 (stereo not given) | 92.2* | / | 0.9 | -1.2 | / | /
Cc1ccc(S(=O)(=O)N(C)C)cc1NC(=O)c1cc(S(=O)(=O)N2CCCCC2)ccc1N1CCOCC1 | -3.6 | 22.7* | 4.8 | -14.3 | -1.3 | 4.1
CO[C@H]1CN(C)C(=O)c2ccc(NC(C)=O)cc2OC[C@H](C)N(C(=O)C2CCC2)C[C@@H]1C | / | 30.1* | / | / | 1.4 | 1.1
C[C@@H]1CCCCO[C@H](CN(C)S(=O)(=O)c2ccccc2)[C@H](C)CN([C@@H](C)CO)C(=O)c2cc(NC(=O)CCCN(C)C)ccc2O1 | / | -3.4 | -0.1 | / | -0.5 | 0.8
Cc1ccc([C@H]2C(C(=O)O)=C[C@@H](C(C)(C)C)N2S(=O)(=O)c2ccc(C)cc2)cc1 | 16.2 | ? | 1.1 | -5.9 | -0.4 | 4.9
CN1C[C@H]2[C@@H](c3ccccc31)[C@@H](CO)N2C(=O)C1CCCC1 | 0.2 | 26.7* | -0.1 | / | 0.7 | -12.4
C[C@@H]1CN([C@H](C)CO)C(=O)c2cc(NC(=O)CCN3CCOCC3)ccc2O[C@@H]1CN(C)C(=O)Nc1ccc2c(c1)OCO2 | -8.6 | 49.8* | 2.8 | / | -1.3 | -5.8
CC=Cc1ccc2n(c1=O)C[C@@H]1[C@@H](CO)[C@H](C(=O)NCC3CC3)N(C(=O)CC3CC3)[C@H]21 (mixture of isomers) | -2.6 | -10.6 | -5.2 | / | -0.5 | 1.1
Cc1noc(C)c1NC(=O)N(C)C[C@H]1Oc2c(NC(=O)NC3CCCCC3)cccc2C(=O)N([C@H](C)CO)C[C@H]1C | -39.7 | 13.5 | -2.5 | / | -4.9 | 1.8
CC(C)c1ccc(NC(=O)Nc2nc(C(N)CCc3ccccc3)cs2)cc1 (stereo not given) | -151.5 | 36.8* | 0.7 | 6.8 | 1.0 | -1.0
Cc1noc(C)c1S(=O)(=O)Nc1ccc2c(c1)CC(=O)N([C@@H](C)CO)C[C@H](C)[C@@H](CN(C)Cc1ccc(Cl)c(Cl)c1)O2 | 78.6* | 0.5 | 2.5 | / | -6.5 | -0.9
CCc1nc(SCc2ccccc2C)n[nH]1 | -2.5 | 32.3* | -1.0 | -4.7 | / | -0.5
CCNC(=O)C[C@@H]1CC[C@H]2[C@@H](COC[C@@H](O)CN2C(=O)C2CC2)O1 | 0.4 | 3.0 | -3.8 | / | -1.2 | -0.3
SMILES | Statin myotox sup | DENV2 CPE | Cneo AK release | PDI turbidity | CFTR F508del cor | ERp5 block
OC[C@@H]1[C@H](c2ccc(-c3ccccc3F)cc2)[C@@H]2CN(Cc3ccncc3)CCCCN12 | / | / | -0.3 | / | 2.1 | /
CC(=O)OC[C@H]1O[C@@H](Oc2cc(O)cc3oc(-c4ccc(O)cc4)cc(=O)c23)[C@H](O[C@@H]2O[C@@H](C)[C@H](O)[C@@H](O)[C@H]2O)[C@@H](O)[C@@H]1O | 5.5 | / | 6.2 | 39.2* | -2.7 | 1.6
C/C(=N/NC(=O)c1ccc2c(c1)OCO2)c1cccc(NC(=O)C(C)(C)C)c1 | 111.2* | / | 2.9 | 9.2 | / | /
O=C(Cc1ccncc1)NCC[C@@H]1CC[C@H](NC(=O)Nc2ccc(F)cc2)[C@H](CO)O1 | 4.5 | -4.1 | 6.8 | / | -2.0 | -6.1
Cc1cccc(N(C(=O)Cn2nnc3ccccc32)C(C(=O)NC(C)(C)C)c2ccsc2)c1 (stereo not given) | -14.2 | 23.6* | 2.4 | 2.3 | -3.0 | 2.7
COc1cccc(NC(=O)N2C[C@@H](O)COC[C@@H]3O[C@H](CC(=O)NC4CCCC4)CC[C@H]32)c1 | 12.8 | -7.3 | -1.1 | / | -1.4 | -5.2
CC1Cc2nc(SCC(N)=O)n(C)c(=O)c2S1 (stereo not given) | 135.2* | 1.0 | -0.3 | -13.6 | -6.2 | -2.7
COc1ccc2c3c(n(C)c2c1)[C@H](CO)N(C(=O)c1ccccn1)CC31CCN(C(=O)c2ccccn2)CC1 | / | 3.8 | / | / | -0.7 | -11.9
COc1ccc2c3c(n(C)c2c1)[C@H](CO)N(C(=O)c1ccccn1)CC31CN(C(=O)c2ccccn2)C1 | / | -3.9 | / | / | 0.5 | -6.4
COc1cccc(NC(=O)N(C)C[C@@H]2Oc3cc(C#Cc4ccc(F)cc4)ccc3S(=O)(=O)N([C@H](C)CO)C[C@@H]2C)c1 | -72.8 | -2.4 | -0.6 | / | -4.0 | 2.5
O=C(C1CCCCC1)N1CC(=O)N2[C@@H](CO)[C@@H](c3ccc(C#Cc4cccc(F)c4)cc3)[C@@H]2C1 | / | 9.6 | / | / | 1.0 | 0.4
Cc1ccccc1-c1cnc2c(c1)C(=O)N([C@@H](C)CO)C[C@@H](C)[C@@H](CN(C)Cc1ccncc1)O2 | -13.3 | -9.9 | -0.3 | / | -3.1 | 2.1
Cc1ccc(C(=O)NCCN2C3=NC[C@H](Cc4ccc(O)cc4)N3C[C@H]2Cc2ccc(O)cc2)cc1Br | -54.4 | / | 2.9 | 39.7* | -1.6 | 0.8
COc1ccc(NC(=O)N2[C@@H]3CNC[C@H]2C3c2ccc(-c3ccc(OC)cc3)cc2)cc1 (stereo not given in full) | / | -2.1 | / | / | -3.3 | 1.0
O=C(Nc1cccc(F)c1)N1CCCCN2[C@H](C1)[C@H](c1ccc(C#Cc3ccccc3)cc1)[C@@H]2CO | / | / | -0.4 | / | 4.7 | /
C[C@H](CO)N1C[C@H](C)[C@@H](CN(C)C(=O)NC2CCCCC2)OCCCC[C@H](C)Oc2ccc(NC(=O)Nc3cccc4ccccc34)cc2C1=O | 121.7* | -12.4 | -1.7 | / | 0.7 | 2.4
